Assay results taken from ChEMBL document CHEMBL1268908, “Design, synthesis, radiolabeling, and in vivo evaluation of carbon-11 labeled N-[2-[4-(3-cyanopyridin-2-yl)piperazin-1-yl]ethyl]-3-methoxybenzamide, a potential positron emission tomography tracer for the dopamine D(4) receptors” (J Med Chem, 2010).

How the values were obtained:
Assay type in all cases: ADME, organism-based, Macaca mulatta
[1] = Biodistribution in rhesus monkey retina at 150.3 MBq, iv after 35 mins; details: in vivo
[2] = test system: Hippocampus; assay: Biodistribution in rhesus monkey hippocampus at 150.3 MBq, iv after 21 mins; details: in vivo, 0.35 h
How it was run: (§1)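 Single male rhesus monkey anesthetized with ketamine 10 mg/kg im, head fixed. Attenuation correction by 20 min 68Ge-68Ga transmission scan. [11C]-tracer in saline (pH 7.4) given iv, specific radioactivity 2.9 TBq/μmol at injection. Dynamic 3D PET emission scan over 90 min in frames of 0.5 to 5 min. MRI T1 images used to define VOIs. Uptake expressed as […].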

[3] = test system: Striatum; assay: Biodistribution in rhesus monkey striatum at 150.3 MBq, iv after 45 mins; details: in vivo, 0.75 h
[4] = Biodistribution in rhesus monkey entorhinal cortex at 150.3 MBq, iv after 39 mins; details: in vivo, 0.65 h; how it was run: as §1
[5] = Biodistribution in rhesus monkey cingulate cortex at 150.3 MBq, iv after 25 mins; details: in vivo
How it was run: (§2)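 Male rhesus monkey under ketamine (10 mg/kg im) with head fixation. After a 20 min 68Ge-68Ga transmission scan, the [11C]-labelled tracer in saline (pH 7.4) was injected iv, at 2.9 TBq/μmol specific radioactivity at injection. A dynamic 3D PET scan followed over 90 min (6×0.5, 7×1, 20×2, 8×5 min frames). Regions were defined on T1-weighted 1.5 T MRI, and uptake is given as %ID/mL.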

[6] = Biodistribution in rhesus monkey entorhinal cortex at 150.3 MBq, iv after 67.5 mins; details: in vivo, 1.125 h; how it was run: as §1
[7] = test system: Striatum; assay: Biodistribution in rhesus monkey striatum at 150.3 MBq, iv after 13 mins; details: in vivo
[8] = Biodistribution in rhesus monkey cingulate cortex at 150.3 MBq, iv after 67.5 mins; details: in vivo, 1.125 h; how it was run: as §1
[9] = test system: Striatum; assay: Biodistribution in rhesus monkey striatum at 150.3 MBq, iv after 57.5 mins; details: in vivo
[10] = Biodistribution in rhesus monkey entorhinal cortex at 150.3 MBq, iv after 19 mins; details: in vivo; how it was run: as §1
[11] = test system: Hippocampus; assay: Biodistribution in rhesus monkey hippocampus at 150.3 MBq, iv after 33 mins; details: in vivo, 0.55 h
How it was run: (§3)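 Male rhesus monkey under ketamine 10 mg/kg im, head fixed; 20 min 68Ge-68Ga transmission scan, then 90 min dynamic 3D PET (6×0.5, 7×1, 20×2, 8×5 min frames) after iv [11C]-labelled tracer in saline, specific radioactivity about 2.9 TBq/μmol at injection. Regions defined on T1-weighted MRI; uptake expressed as % injected dose per mL.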

[12] = Biodistribution in rhesus monkey cingulate cortex at 150.3 MBq, iv after 19 mins; details: in vivo; how it was run: as §2
[13] = test system: Hippocampus; assay: Biodistribution in rhesus monkey hippocampus at 150.3 MBq, iv after 6.5 mins; details: in vivo; how it was run: as §3
[14] = Biodistribution in rhesus monkey cerebellum at 150.3 MBq, iv after 21 mins; details: in vivo, 0.35 h; how it was run: as §2
[15] = Biodistribution in rhesus monkey retina at 150.3 MBq, iv after 52.5 mins; details: in vivo, 0.875 h
[16] = Biodistribution in rhesus monkey occipital lobe at 150.3 MBq, iv after 8.5 mins; details: in vivo
[17] = Biodistribution in rhesus monkey retina at 150.3 MBq, iv after 62.5 mins; details: in vivo
[18] = Biodistribution in rhesus monkey retina at 150.3 MBq, iv after 29 mins; details: in vivo
[19] = Biodistribution in rhesus monkey occipital lobe at 150.3 MBq, iv after 87.5 mins; details: in vivo
[20] = test system: Hippocampus; assay: Biodistribution in rhesus monkey hippocampus […], iv after 17 mins; details: in vivo, in the assay text read “150.3 MBq” for “170.3 MBq”; how it was run: as §3
[21] = Biodistribution in rhesus monkey cingulate cortex at 150.3 MBq, iv after 11 mins; details: in vivo; how it was run: as §2
[22] = test system: Striatum; assay: Biodistribution in rhesus monkey striatum at 150.3 MBq, iv after 25 mins; details: in vivo
[23] = Biodistribution in rhesus monkey cingulate cortex at 150.3 MBq, iv after 37 mins; details: in vivo; how it was run: as §2
[24] = test system: Hippocampus; assay: Biodistribution in rhesus monkey hippocampus at 150.3 MBq, iv after 45 mins; details: in vivo, 0.75 h; how it was run: as §3
[25] = test system: Hippocampus; assay: Biodistribution in rhesus monkey hippocampus at 150.3 MBq, iv after 29 mins; details: in vivo; how it was run: as §3
[26] = test system: Hippocampus; assay: Biodistribution in rhesus monkey hippocampus at 150.3 MBq, iv after 9.5 mins; details: in vivo; how it was run: as §3
[27] = Biodistribution in rhesus monkey cerebellum at 150.3 MBq, iv after 57.5 mins; details: in vivo; how it was run: as §2
[28] = Biodistribution in rhesus monkey occipital lobe at 150.3 MBq, iv after 67.5 mins; details: in vivo, 1.125 h
[29] = Biodistribution in rhesus monkey entorhinal cortex at 150.3 MBq, iv after 4.5 mins; details: in vivo, 0.075 h; how it was run: as §1
[30] = Biodistribution in rhesus monkey entorhinal cortex at 150.3 MBq, iv after 49 mins; details: in vivo; how it was run: as §1
[31] = test system: Striatum; assay: Biodistribution in rhesus monkey striatum at 150.3 MBq, iv after 7.5 mins; details: in vivo, 0.125 h
[32] = test system: Striatum; assay: Biodistribution in rhesus monkey striatum at 150.3 MBq, iv after 62.5 mins; details: in vivo
[33] = Biodistribution in rhesus monkey occipital lobe at 150.3 MBq, iv after 1.25 mins; details: in vivo, 75 s; how it was run: as §3
[34] = test system: Striatum; assay: Biodistribution in rhesus monkey striatum at 150.3 MBq, iv after 2.75 mins; details: in vivo, 165 s
[35] = Biodistribution in rhesus monkey cerebellum at 150.3 MBq, iv after 62.5 mins; details: in vivo; how it was run: as §2
[36] = Biodistribution in rhesus monkey retina at 150.3 MBq, iv after 13 mins; details: in vivo
[37] = Biodistribution in rhesus monkey cerebellum at 150.3 MBq, iv after 27 mins; details: in vivo, 0.45 h; how it was run: as §2
[38] = Biodistribution in rhesus monkey entorhinal cortex at 150.3 MBq, iv after 13 mins; details: in vivo; how it was run: as §1
[39] = Biodistribution in rhesus monkey cingulate cortex at 150.3 MBq, iv after 1.25 mins; details: in vivo, 75 s; how it was run: as §2
[40] = Biodistribution in rhesus monkey retina at 150.3 MBq, iv after 2.25 mins; details: in vivo, 135 s
[41] = test system: Hippocampus; assay: Biodistribution in rhesus monkey hippocampus at 150.3 MBq, iv after 87.5 mins; details: in vivo; how it was run: as §3
[42] = Biodistribution in rhesus monkey cingulate cortex at 150.3 MBq, iv after 72.5 mins; details: in vivo; how it was run: as §1
[43] = Biodistribution in rhesus monkey retina at 150.3 MBq, iv after 45 mins; details: in vivo, 0.75 h
[44] = Biodistribution in rhesus monkey cerebellum at 150.3 MBq, iv after 5.5 mins; details: in vivo; how it was run: as §2
[45] = test system: Hippocampus; assay: Biodistribution in rhesus monkey hippocampus at 150.3 MBq, iv after 77.5 mins; details: in vivo; how it was run: as §3
[46] = Biodistribution in rhesus monkey cingulate cortex at 150.3 MBq, iv after 2.25 mins; details: in vivo, 135 s; how it was run: as §2
[47] = Biodistribution in rhesus monkey cingulate cortex at 150.3 MBq, iv after 41 mins; details: in vivo; how it was run: as §2
[48] = test system: Hippocampus; assay: Biodistribution in rhesus monkey hippocampus at 150.3 MBq, iv after 0.75 mins; details: in vivo, 45 s; how it was run: as §1

- Drug uptake [1]: 57.58 kBq/ml
- Drug uptake [2]: 17.71 kBq/ml
- Drug uptake [3]: 11.04 kBq/ml
- Drug uptake [4]: 13.49 kBq/ml
- Drug uptake [5]: 16.82 kBq/ml
- Drug uptake [6]: 7.481 kBq/ml
- Drug uptake [7]: 24.68 kBq/ml
- Drug uptake [8]: 9.959 kBq/ml
- Drug uptake [9]: 9.776 kBq/ml
- Drug uptake [10]: 21.93 kBq/ml
- Drug uptake [11]: 13.18 kBq/ml
- Drug uptake [12]: 18.84 kBq/ml
- Drug uptake [13]: 37.33 kBq/ml
- Drug uptake [14]: 16.76 kBq/ml
- Drug uptake [15]: 55.05 kBq/ml
- Drug uptake [16]: 25.53 kBq/ml
- Drug uptake [17]: 54.08 kBq/ml
- Drug uptake [18]: 56.95 kBq/ml
- Drug uptake [19]: 7.721 kBq/ml
- Drug uptake [20]: 19.15 kBq/ml
- Drug uptake [21]: 25.93 kBq/ml
- Drug uptake [22]: 17.99 kBq/ml
- Drug uptake [23]: 11.95 kBq/ml
- Drug uptake [24]: 10.64 kBq/ml
- Drug uptake [25]: 16.7 kBq/ml
- Drug uptake [26]: 30.28 kBq/ml
- Drug uptake [27]: 9.179 kBq/ml
- Drug uptake [28]: 7.697 kBq/ml
- Drug uptake [29]: 33.7 kBq/ml
- Drug uptake [30]: 9.688 kBq/ml
- Drug uptake [31]: 34.7 kBq/ml
- Drug uptake [32]: 9.547 kBq/ml
- Drug uptake [33]: 55.16 kBq/ml
- Drug uptake [34]: 50.12 kBq/ml
- Drug uptake [35]: 8.418 kBq/ml
- Drug uptake [36]: 50.22 kBq/ml
- Drug uptake [37]: 15.14 kBq/ml
- Drug uptake [38]: 22.48 kBq/ml
- Drug uptake [39]: 60.79 kBq/ml
- Drug uptake [40]: 36.9 kBq/ml
- Drug uptake [41]: 8.159 kBq/ml
- Drug uptake [42]: 9.513 kBq/ml
- Drug uptake [43]: 56.64 kBq/ml
- Drug uptake [44]: 33.43 kBq/ml
- Drug uptake [45]: 8.119 kBq/ml
- Drug uptake [46]: 50.61 kBq/ml
- Drug uptake [47]: 10.93 kBq/ml
- Drug uptake [48]: 57.7053 kBq/ml
SMILES: [11CH3]Oc1cccc(C(=O)NCCN2CCN(c3ncccc3C#N)CC2)c1
